Test results published in the EternaBench riboswitch data.

Columns and labels:
[1] = test system: MS2 coat protein; assay: apparent Kd, MS2 coat protein; higher = weaker binding; RNA-MaP array
Method in brief: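 Apparent Kd was taken as the median of binding curves fitted cluster by cluster. The designed RNAs were made by transcription of sequenced DNA templates on an Illumina sequencing chip and exposed to fluorescently labeled MS2 coat protein (1.5 nM to 3 μM) at room temperature, with or without input ligand, for 0.8–1.5 h at the lowest and 10–20 min at the highest concentrations. Any design measured on fewer than 10 clusters was left out.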

[2] = test system: MS2 coat protein; assay: apparent Kd, MS2 coat protein; higher = weaker binding; RNA-MaP array; FMN 200 µM where present
Method in brief: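 Each design was made on Illumina sequencing-chip clusters by stalled E. coli RNA polymerase and titrated with SNAP-549-labelled MS2 coat protein from 0.7 or 1.5 nM, doubling to 3 µM, in the absence and then the presence of constant ligand. The buffer was 100 mM Tris-HCl pH 7.5, 80 mM KCl, 4 mM MgCl2, BSA, DTT, yeast tRNA and Tween-20. The apparent Kd is the median of filtered per-cluster fits of binding curves, with green signal normalised to red-channel RNA signal and control-cluster median Fmax.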

[3] = designed as: OFF switch for flavin mononucleotide, no ligand
[4] = ligand present: flavin mononucleotide, designed as: OFF switch for flavin mononucleotide
[5] = designed as: ON switch for flavin mononucleotide, no ligand
[6] = ligand present: flavin mononucleotide, designed as: ON switch for flavin mononucleotide

Row | Sequence | apparent Kd [2, 3] | apparent Kd [2, 4] | further results
1 | AGUAGACGAGGAUAUACGGGCAUAUUUGAUAAGAAGAACAGACAUGAGGAUCACCCAUGUAGAAGGCGAGGCUA |  |  | apparent Kd [1, 3]: 11.1 nM; apparent Kd [1, 4]: 10.6 nM
2 | UAUGUACAUGAGGAUCACCCAUGUCAGGAUAUCUUCGAUUAGACCAUUAGCGCCGCGGAGAGAAGGGACGUAGA |  |  | apparent Kd [1, 3]: 16 nM; apparent Kd [1, 4]: 15.1 nM
3 | UAUUGCAAUGUGAGGAUAUCUCAAGAAAAGACAAGAGAGAAGGCACAUGAGGAUCACCCAUGUUAGAAACAAAA |  |  | apparent Kd [1, 3]: 19.3 nM; apparent Kd [1, 4]: 110 nM
4 | UCUUCAAUAGUAAGGAUAUCCAUAACAACAUUCAAGGAGAAGGUACAUGAGGAUCACCCAUGUGGAGUCAAUAA |  |  | apparent Kd [1, 3]: 13.1 nM; apparent Kd [1, 4]: 19.8 nM
5 | ACAAACUCAGGAUAUAACGGUGGACACAUGAGGAUCACCCAUGUAAUCCGUGUGACUUAUUUAGAAGGGAGGCGAU |  |  | apparent Kd [1, 3]: 8.35 nM; apparent Kd [1, 4]: 8.34 nM
6 | UUCACAGUGCAAGGAUAUGACAGUUUACAUGAGGAUCACCCAUGUUGGUCCUAUUCAGAAUGAGAUCAGAAGGUGCUAAUAUGU |  |  | apparent Kd [1, 3]: 18.6 nM; apparent Kd [1, 4]: 36.1 nM
7 | CGGUAGUUUUAGAAGGAGCAACCAAGUUUACAUGAGGAUCACCCAUGUGUGAGGAUAUGUUAAGGCUAGGAUAUAAUAGAACCU |  |  | apparent Kd [1, 3]: 25.4 nM; apparent Kd [1, 4]: 23.4 nM
8 | AGGGCACAUGAGGAUCACCCAUGUAAGGAUAUGGACUUUUUUGCUGUAGUAAUCAUCUCCAGAAGGUACGUCUU |  |  | apparent Kd [1, 3]: 24.4 nM; apparent Kd [1, 4]: 19.6 nM
9 | GGAUACUUUGGAGGAUAUAAUUUUAUCAUCACUUGUGAUCGAUGACAUGAGGAUCACCCAUGUAAUUAGAAGGCCAUUAAUUAC |  |  | apparent Kd [1, 5]: 239 nM; apparent Kd [1, 6]: 38.4 nM
10 | ACGGUUCGAGGAUAUGUCGGUAGUUACAUGAGGAUCACCCAUGUUGUGACAUCGUGGUGGACAGAAGGCGACAUCC |  |  | apparent Kd [1, 3]: 201 nM; apparent Kd [1, 4]: 119 nM
11 | GCGUGACAUGAGGAUCACCCAUGUAGACUUGUGGAAGGAUAUACGAGAGUUCGAGUUAAGGUAGAAGGUCCCGAUG |  |  | apparent Kd [1, 5]: 41.3 nM; apparent Kd [1, 6]: 16.3 nM
12 | CAAUUUCGAAUAGAUACCAGCUGUCAUAAACACAUGAGGAUCACCCAUGUGCUUCUCGUCAGCCCUUGGCAGCUAUAACUAGAGC |  |  | apparent Kd ([1]; designed as: ON switch for theophylline, no ligand): 15.8 nM; apparent Kd ([1]; ligand present: theophylline, designed as: ON switch for theophylline): 10 nM
13 | UUGAUAAGGAGAGGAUAUUGACAUGAGGAUCACCCAUGUACAUGGGAGUAUUUACUGAAUUCUUACGAGAAGGCUUACAUAUUU | 165 nM | 115 nM | 
14 | GCGAAGAACGAGAAGGCCACUACAUGAGGAUCACCCAUGUCGUGGAGUAUUGGAGGAUAUCGUUAGGCGUCUCAUGAGGACAUA | 5.26 nM | 5.69 nM | 
15 | GUCUCGAUGUAGAAGGCCGCGUCCGGCUCACGCGGAGGAUAUACAUGAGGAUCACCCAUGUGUCUGUGGCUUAUAUGUUACGGA | 70.8 nM | 68.3 nM | 
16 | GUACCUUAUGAGAAGGCGAUCAUAAAACGUGAUCGAGGAUAUCAUGAAAACAUGAGGAUCACCCAUGUAUGGGUAUUAUGGUAC |  |  | apparent Kd [2, 5]: 36 nM; apparent Kd [2, 6]: 19.3 nM
17 | CUUCUGUAAGGAUAUGUAAAUUGCUGGCCACACCAGCACCGGCAGAAGGUACAUGAGGAUCACCCAUGUGGGUU | 219 nM | 137 nM | 
18 | AUUAUUAUAAAUUUGGCAAGUAUCAGAAGGCGUUACAUGAGGAUCACCCAUGUUUUGUAUAGUAACGAGGAUAUGAUAUGGAAA | 15.2 nM | 13.5 nM | 
19 | UAUUUUUAUGUAAGGAUAUGGGUUUGGUUGCGGGCUUAGAAGGUACAUGAGGAUCACCCAUGUAUAAUGUGCGU | 29.6 nM | 30.5 nM | 
20 | UCGAAGAAUGCAGGAUAUACAUGAGGAUCACCCAUGUCACGGUCGGCUUCUGUAGAAGGGCACUUACCCAGGUAAAUUGCUUGG | 5.39 nM | 5.81 nM | 
21 | AGCACGAAAGUGCAACGAUGUAGCAGAAGGACAUGAGGAUCACCCAUGUAAGGUCUAUGACCAAUGUAGGAUAUGCUACAUCGA | 6.62 nM | 35 nM | 
22 | GGAGACCUCACAGGAUAUGCUGGACUUUGUCCAGCAGAAGGGUGAAUACAUGAGGAUCACCCAUGUGGUCUCCAAAUAUUUAAU |  |  | apparent Kd [2, 5]: 1170 nM; apparent Kd [2, 6]: 75.3 nM
23 | AACAGCUCGUCAGGAUAUAUUAUAAUAAUACGGCAGUUUGUACAUGAGGAUCACCCAUGUUGUAUGUAGAAGGGACGAGCUGAA | 9.86 nM | 8.91 nM | 
24 | GGCGGUUUACAAGGAUAUUAGAAACAGACCAAAUAAGAAGGUGUUAUCUGGCAAUGCGAAAGCAGACAUGAGGAUCACCCAUGU |  |  | apparent Kd [2, 5]: 58.3 nM; apparent Kd [2, 6]: 57.1 nM
25 | UUGCCUCAGAACAUGAGGAUCACCCAUGUGCUGCGGGCAACGUAGGAUAUGAUGGUGUGACACCGUCAGAAGGAUGAUGGUACC |  |  | apparent Kd [2, 5]: 5.97 nM; apparent Kd [2, 6]: 6.05 nM
26 | AUUUCAAUUGUUUACAUGAGGAUCACCCAUGUCAUAAGUCAUGAGGAUAUGGUAUUGUAGUUAUUCCAGAAGGCAUAUAGCUUA |  |  | apparent Kd [2, 5]: 38.5 nM; apparent Kd [2, 6]: 14.4 nM
27 | CGUGUGUGAACAGGAUAUUGGAACGUACCUCGCCACAUGAGGAUCACCCAUGUCGUUGCUCACGCCAAGAAGGGUUUACGCCUA |  |  | apparent Kd [2, 5]: 248 nM; apparent Kd [2, 6]: 226 nM

Row | Sequence | apparent Kd [2, 3] | apparent Kd [2, 4] | further results
28 | GUUUCGGGAGGAUAUGCGUGGAUUGUUCUCGUAUGUUGUUUACAUGAGGAUCACCCAUGUAGAAGGUCUGGAGC | 170 nM | 136 nM | 
29 | GAUCAACAUGAGGAUCACCCAUGUGAGGAUAUGAUACUAUGUACUUCGGUACAUAGUAUCAGAAGGCACUAGGA | 65.6 nM | 192 nM | 
30 | UUCGGCGCAGGAUAUGCAGUUCUGUGUUGAAUCGGCGCGGGACAUGAGGAUCACCCAUGUAGAAGGGUGUUGGG | 374 nM | 239 nM | 
31 | AAACACGGACAUGAGGAUCACCCAUGUGGCGAAAGCCUUGGGAGAAGGCCGAUAGCAAAGCUAUCGGAGGAUAUUCAUACCGUG |  |  | apparent Kd [2, 5]: 1200 nM; apparent Kd [2, 6]: 61 nM
32 | CUAACACAUGAGGAUCACCCAUGUUAGGAUAUUAGUACUAUUUACCACAUAAUGGCACUGAGAAGGAGCGGGUA | 29.3 nM | 31.3 nM | 
33 | UUAUUUUUACAGAAGGUUUAAUACUAUGUAUGAGAAGGAUAUGUAACAUGAGGAUCACCCAUGUUUUAUUUAUAUGAGGUUCGU | 13.8 nM | 12.5 nM | 
34 | UCAAUUUUGCGAGGAUAUCGACCAUUCCUCUUUACAUGAGGAUCACCCAUGUACUUAUUCUACAACGAGAAGGCGCUCAUAGUU | 37.5 nM | 43 nM | 
35 | GAUCCUUCUGUUAGGAUAUGCUUUGGGCUUCCGCAGCAGAAGGAACAUGAGGAUCACCCAUGUUCGAUGCCGUC | 60.4 nM | 59.9 nM | 
36 | UCAUUUCUGUAAGGAUAUAUAAACAUGACGAUACAUGAGGAUCACCCAUGUAUAGAAGGUACAAAUACAUAUAAUGCAAUGUUC | 16.9 nM | 12.9 nM | 
37 | GGGACCAACACAGGAUAUGCUAUCCUUUGGGUAGCAGAAGGGUGAAACAUGAGGAUCACCCAUGUGGUUCCAGGGCGUGAGCCC |  |  | apparent Kd [2, 5]: 1580 nM; apparent Kd [2, 6]: 99.6 nM
38 | ACAGUAUAUGUAGGAUAUCGUUGGUUAGAUAGGCGAGAAGGGCAUAGUACAUGAGGAUCACCCAUGUGUUGGUCCUCGCAGAAA | 454 nM | 237 nM | 
39 | GUCAGCUCGUGAGGAUAUACAACACUGCUUGGGCAGUGUAUUAAGAUCACAUGAGGAUCACCCAUGUAGAAGGCACGAGCUGAU | 13.9 nM | 216 nM | 
40 | GUCCUUAGCGAGGAUAUCGGGCGGGUUUUUGUUUGAGAAGGCGUGACAUGAGGAUCACCCAUGUGGCGCGUGGG | 39.2 nM | 69.7 nM | 
41 | AAAACCUCAUGAGGAUAUCCAACAUGAGGAUCACCCAUGUUAGUCUCAGUACUAGAUACUUGAGAGGAGAAGGCAUGCCAGGGC |  |  | apparent Kd [2, 5]: 97 nM; apparent Kd [2, 6]: 31.6 nM
42 | AGAGCCGGCACCGAGGAUAUUCAUAUUAAAACAUGAGGAUCACCCAUGUAGGCCAGAAGGCCUUGGGAGAAGGCGGAUCGGCUCG |  |  | apparent Kd [2, 5]: 707 nM; apparent Kd [2, 6]: 39.5 nM
43 | UUUUAACAUGAGGAUCACCCAUGUGAGGAUAUCGAAUUUUUUAUUAAUAUUAAUAAAACGAGAAGGCACAUUUU | 63.1 nM | 70.2 nM | 
44 | AUAGACAUACAGCCACAUGAGGAUCACCCAUGUACGCUGACGAGAAGGGUCAGCUAGCAGAGGUGACAGGAUAUCGGACAUGAA |  |  | apparent Kd [2, 5]: 149 nM; apparent Kd [2, 6]: 89 nM
45 | UGAGCAAGAGGAUAUACAAGGCGACCGUGAGGUCGAGGGUUACAUGAGGAUCACCCAUGUAGAAGGCUUGUUCU | 37.1 nM | 323 nM | 
46 | UCUGCCGCCGUGAGGAUAUGCCCGCGAAAACGCGGGCAGAAGGCACAUGAGGAUCACCCAUGUCCCGCGGUUUU | 16.1 nM | 36.7 nM | 
47 | AGCCAACAUGAGGAUCACCCAUGUCUACAGGAUUAAGGAUAUGGGCAGGACUUCCCUGCACUAGAAGGUGAUCCAA |  |  | apparent Kd [2, 5]: 28.9 nM; apparent Kd [2, 6]: 251 nM
48 | ACGGAGUCAGGAUAUUUAGAGCGUUGGCAAUGCUAGCGCAUGGAGAAGGGACAUGAGGAUCACCCAUGUUUGGA | 39.9 nM | 39.9 nM | 
49 | AUCAGCUCGUCAGGAUAUACGUCACUGCGUCAGCAGUGUGGUAAGAUCACAUGAGGAUCACCCAUGUAGAAGGGAGGAGCUGAU | 15 nM | 438 nM | 
50 | AACGAGCAGUAGAAGGGAUGUCUACGGACAUGAGGAUCACCCAUGUUGUGACUCCGAAAGGAGCGUCAGGAUAUACUGCUCAAA |  |  | apparent Kd [2, 5]: 8.13 nM; apparent Kd [2, 6]: 6.15 nM
51 | CGCAACUCAGAUCUUUUGAACAUGAGGAUCACCCAUGUAUUGAGAAGGAGCUGGAAGAGAGACAGCUAGGAUAUCAGAGUUGCG | 5.4 nM | 5.73 nM | 
52 | UGAACAAUGUAGAAGGCCCAUAUUUAUAUAUAGGGAGGAUAUACAUGAGGAUCACCCAUGUAAAGAGCAAGAGGAUUUGACAGA | 10.4 nM | 22.2 nM | 
53 | GCUGUCGCAUGAGGAUAUGGUCAGCUUUGCUGACCAGAAGGCAUGUCAAUAGACAUGAGGAUCACCCAUGUAGUUAGGGCGGCU |  |  | apparent Kd [2, 5]: 571 nM; apparent Kd [2, 6]: 57.4 nM
